Screens: PubChem, Broad Institute
In the library only some 2.9% were active in any assay of this set; here they are far more common.
Cneo AK release = causes C. neoformans cell lysis; 360,000 compounds, 0.2% hits; lysis activity, % at 15 µM; adenylate kinase release luminescence, 4 h; normalised: neutral wells 0, clomiphene wells 100;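 active means mean lysis activity across replicates of at least 80%, whatever share of replicates individually reach that level; inactive means mean lysis activity below 80%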
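Test system: log-phase Cryptococcus neoformans yeast cells. Input: 5 × 10^6 yeast cells/mL. Medium: fresh YPD growth medium. Doses: single dose. Incubation: static 4 h at 37 °C with compound, 1 h detection. Measured by: luminescent adenylate kinase detection reagent. Read-out: signal increase indicating cell lysis. Benchmarks: Clomiphene.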
INS-1E GSIS act = primary screen for activators of insulin secretion dependent on glucose, INS-1E cells, GLuc reporter luminescence; INS-1E GLuc reporter insulin secretion, 2-3 h; activation, % at 16.6 µM; 370,000 compounds, 0.61% hits; AID 743287;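 active means lowest replicate activation of at least 40%, so every replicate reaches that level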;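 further: 0% = median of neutral control wells and 100% = median of IBMX positive control wells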
PAX8 inh HTS = PAX8 transcriptional activity inhibition | RMG-I TPO-luciferase reporter, SteadyGlo, 24 h | inhibition, % at 12.6 µM | 360,000 compounds, 1.2% hits | AID 652154;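 active means mean replicate inhibition at least 60% with every replicate also reaching 60%; inconclusive means only one of the two criteria is met; inactive means mean below 60% and not all replicates reaching 60%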;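 further: luciferase light reporting Pax8 driven TPO promoter activity; plate controls were median of neutral control wells for no effect and mitoxantrone controls for full effect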
dFosB activator = mouse delta FosB homodimer activation. P13346. purified delta FosB, TAMRA-CDK5 oligo fluorescence polarization; percent of positive-control signal above neutral wells. activation, % at 25 µM. 340,000 compounds, 0.99% hits. AID 493131;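 active means mean activation above about 17%, with every replicate also reaching it, limit read from the data, passing the limit was not always enough; inconclusive means only one of the two conditions met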
Env fusion inh = inhibitors of HIV Env-mediated cell fusion. HeLa-JRFL Env/CEM21 cell fusion, luciferase. inhibition, % at 12.3 µM. 360,000 compounds, 1.1% hits. AID 651610;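 active means mean replicate inhibition score of at least 50 and every replicate individually at or above 50; inconclusive means only one of the two criteria met; inactive means mean below 50 and not all replicates reaching 50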;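 further: 0% = plate neutral controls and 100% = maraviroc near 300 nM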
CDK5 p35 inh = blocks human CDK5/p35 kinase activity. Q00535+Q15078. Recombinant CDK5/p35, ADP-Glo luminescence, 60 min. inhibition, % at 10 µM. 330,000 compounds, 0.01% hits. AID 488839;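 active means highest replicate inhibition of at least 50% and at least 75% of replicates reaching 50%; inconclusive means only one of the two criteria met; inactive means both criteria failed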;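 further: plate controls were DMSO neutral control for no effect and GW8510 at 10 µM for full effect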
Target sequence (Q00535 whole entry, looked up): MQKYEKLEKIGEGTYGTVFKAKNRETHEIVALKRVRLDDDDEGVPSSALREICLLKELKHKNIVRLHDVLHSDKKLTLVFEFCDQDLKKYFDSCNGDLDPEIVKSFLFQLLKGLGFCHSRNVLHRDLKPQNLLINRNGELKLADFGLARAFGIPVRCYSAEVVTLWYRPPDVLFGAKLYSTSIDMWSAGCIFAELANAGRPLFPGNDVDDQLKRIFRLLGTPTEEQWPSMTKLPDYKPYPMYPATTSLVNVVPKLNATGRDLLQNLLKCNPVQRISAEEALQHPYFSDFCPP
Target sequence (Q15078 whole entry, looked up): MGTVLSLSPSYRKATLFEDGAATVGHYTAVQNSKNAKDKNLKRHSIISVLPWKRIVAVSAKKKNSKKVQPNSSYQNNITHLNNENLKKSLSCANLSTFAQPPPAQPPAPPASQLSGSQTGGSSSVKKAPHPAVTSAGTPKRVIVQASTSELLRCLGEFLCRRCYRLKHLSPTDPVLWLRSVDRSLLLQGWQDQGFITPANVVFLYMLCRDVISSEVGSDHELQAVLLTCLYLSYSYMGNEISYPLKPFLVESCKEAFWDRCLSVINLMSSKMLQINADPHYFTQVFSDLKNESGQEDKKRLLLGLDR
* marks the source's active call; other numbers are inactive results; ? = inconclusive; / = no result given; [ ] = dose if it differs, or a comment.

SMILES	Cneo AK release	INS-1E GSIS act	PAX8 inh HTS	dFosB activator	Env fusion inh	CDK5 p35 inh
O=C(CN1C(=O)/C(=C/c2ccccc2)SC1=S)NNC(=O)c1ccccc1O	/	-11	20	?	-4	-2
C[C@H]1CCCCO[C@@H](CN(C)Cc2ccncc2)[C@@H](C)CN([C@@H](C)CO)C(=O)c2cc(NC(=O)Nc3ccccc3)ccc2O1	99*	-23	9	/	58*[16.7 µM]	/
Cn1cnc(S(=O)(=O)N2C[C@H](O)COC[C@@H]3O[C@@H](CC(=O)N4CCN(c5ccccc5)CC4)CC[C@H]32)c1	-1	3	13	/	-5[16.7 µM]	/
COCCCNC(=O)C(=O)NCC(c1ccco1)N1CCN(c2ccc(OC)cc2)CC1 (configuration not stated)	0	50*	-7	-3	10	-2
CCCc1cc(=O)oc2cc(OCC(=O)NC3CCN(Cc4ccccc4)CC3)ccc12	-3	44*	4	-12	4	0
COc1ccc(C2C3CCCCC3(O)CCN2C(=O)c2cccs2)cc1 (configuration not stated)	-1	48*	-6	-1	/	0
COc1ccc(NC(=O)Nc2ccc3c(c2)CC(=O)N([C@@H](C)CO)C[C@@H](C)[C@@H](CN(C)Cc2ccc(-c4ccccc4)cc2)O3)cc1	2	5	18	/	10[16.7 µM]	/
Cc1ccccc1NC(=O)CN1C(=O)C2C3CC(C(Br)C3Br)C2C1=O (configuration not stated)	/	-16	63*	-4	49	1
C[C@@H]1CN([C@@H](C)CO)C(=O)c2c(c3ccccc3n2C)-c2ccccc2CO[C@@H]1CN(C)S(=O)(=O)c1ccc(Cl)cc1	100*	-13	/	/	/	/
NC(Cc1ccc(Cl)cc1)c1csc(NC(=O)Nc2ccccc2)n1 (configuration not stated)	-1	/	14	/	61*	/
COc1ccc(NC(=O)Nc2ccc3c(c2)C(=O)N([C@@H](C)CO)C[C@H](C)[C@H](CN(C)S(=O)(=O)c2ccc(C)cc2)O3)cc1	3	-7	-12	/	78*[16.7 µM]	/
N#Cc1c([N+](=O)[O-])cc([N+](=O)[O-])cc1S(=O)(=O)Cc1ccccc1	-1	23	101*	-2	/	-1
COc1ccc(NC(=O)Nc2ccc3c(c2)C(=O)N([C@H](C)CO)C[C@H](C)[C@@H](CN(C)Cc2ccc(Cl)c(Cl)c2)OCCCC[C@H](C)O3)cc1	1	6	21	/	26[16.7 µM]	/
O=C(NCCC1=CCCCC1)c1cc(S(=O)(=O)N2CCOCC2)ccc1Cl	/	9	/	-6	36	0
C[C@H](CO)N1C[C@H](C)[C@H](CN(C)S(=O)(=O)c2ccc(Cl)cc2)Oc2ccc(NS(=O)(=O)c3ccccc3)cc2CC1=O	-2	10	-25	/	55*[16.7 µM]	/
Nc1nonc1-n1nnc(C(=O)N/N=C/c2ccc(F)cc2)c1-c1ccc2c(c1)OCO2	7	4	15	4	8	0
CCN(CC)S(=O)(=O)c1ccc(N2CCCC2)c(NC(=O)Cc2c(F)cccc2Cl)c1	3	0	-17	-6	57*	-4
CC(C)(C)c1ccc(S(=O)(=O)N2CC(C(=O)O)Oc3ccc(Cl)cc32)cc1 (configuration not stated)	3	142*	16	-11	-11	-2
CC(=O)c1sc(NC(=O)C2CCN(c3ncnc4sc(C)c(C)c34)CC2)nc1-c1ccccc1	-1	-7	13	0	/	0
C[C@@H]1CN([C@H](C)CO)S(=O)(=O)c2ccc(-c3ccncc3)cc2O[C@@H]1CN(C)Cc1ccccn1	0	1	-6	/	20[16.7 µM]	/
CC(C)NC(=O)N(C)C[C@@H]1Oc2c(NC(=O)C3CCCCC3)cccc2C(=O)N([C@H](C)CO)C[C@@H]1C	2	4	9	/	-43[16.7 µM]	/
COc1ccc(C(=O)Nc2c(N)nc(SCC(=O)Nc3ccc(NC(C)=O)cc3)[nH]c2=O)cc1	-1	-13	-8	8	-9	-3
COc1ccc2nc(N/C(N)=N/C(=S)Nc3c(C)cccc3C)nc(C)c2c1	/	4	-59	1	-12	0
O=C(CSc1nnc(-c2ccncc2)n1Cc1ccco1)Nc1ccccc1Cl	/	13	1	-4	-12	0
C[C@@H]1CCCCO[C@@H](CN(C)Cc2ccc(C(F)(F)F)cc2)[C@H](C)CN([C@@H](C)CO)C(=O)c2cc(NC(=O)c3ccccc3)ccc2O1	55	-3	32	/	56*[16.7 µM]	/
SMILES	Cneo AK release	INS-1E GSIS act	PAX8 inh HTS	dFosB activator	Env fusion inh	CDK5 p35 inh
COc1ccc(-c2[nH]c3ccccc3c2SCCN)cc1	-1	57*	10	7	16	0
O=C(Nc1ccc2ccccc2c1)c1cccc2ccccc12	-1	71*	-105	2	-15	1
C[C@@H]1CN([C@H](C)CO)C(=O)c2cc(C#CC3(O)CCCC3)cnc2O[C@@H]1CN(C)C(=O)Cc1ccncc1	0	35	/	/	4[16.7 µM]	/
Cc1cccc(C2Nc3cccc4cccc(c34)N2)c1	1	11	8	13	-4	0
CC(C)NC(=O)Nc1ccc2c(c1)C(=O)N([C@@H](C)CO)C[C@@H](C)[C@@H](CN(C)C(=O)CCC(F)(F)F)OCCCC[C@H](C)O2	-2	28	-7	/	-17[16.7 µM]	/
C[C@@H]1CCCCO[C@H](CN(C)Cc2ccc(C(=O)O)cc2)[C@@H](C)CN([C@H](C)CO)C(=O)c2cc(NS(C)(=O)=O)ccc2O1	/	15	-17	/	/	/
Cc1ccc(-c2ccc3c(c2)O[C@@H](CN(C)Cc2cccnc2)[C@H](C)CN([C@H](C)CO)S3(=O)=O)cc1	8	-27	/	/	75*[16.7 µM]	/
C[C@@H]1CN([C@@H](C)CO)C(=O)c2cc(NC(=O)c3ccccc3)ccc2O[C@@H](C)CCCCO[C@H]1CN(C)Cc1ccc(C(=O)O)cc1	0	8	6	/	62*[16.7 µM]	/
Nc1ccn([C@@H]2O[C@H](C(=O)NCCc3ccc(F)cc3)[C@@H](O)[C@H]2O)c(=O)n1	1	7	-3	/	16	/
CN(Cc1ccccc1)S(=O)(=O)c1nnc(NC(=O)c2ccc(F)cc2)s1	3	3	-10	13	-9	-1
CN1CCN(C(=O)C[C@H]2C[C@@H]3c4cc(NC(=O)Nc5ccccc5)ccc4O[C@@H]3[C@H](CO)O2)CC1	2	17	-24	/	-2[16.7 µM]	/
C=C1C(=O)O[C@H]2C[C@]3(C)C([C@@H](OC(=O)/C(C)=C/C)[C@H]12)[C@](C)(O)CC[C@H]3O (some centres not stated)	0	12	53	-5	25	0
OC1CCCN(c2c3c(nc4cc(-c5cccc(Cl)c5)nn24)CCC3)C1 (configuration not stated)	2	14	/	-1	/	2
Cc1ccc2c(c1)[C@H]1[C@H](CO2)[C@H](c2ccccc2)[C@]2(C)C(=O)N(CC3CCCO3)CC(=O)N12 (some centres not stated)	2	-8	5	-4	110*	2
O=[N+]([O-])c1ccccc1S(=O)(=O)Nc1ccc(-c2ccc(N3CCOCC3)nn2)cc1	0	71*	-41	0	-35	-4
CN(c1ccccc1)c1nc(N)c([N+](=O)[O-])c(N2CCOCC2)n1	/	45*	-9	2	5	1
COc1ccccc1NC(=O)N1C[C@@H](O)COC[C@@H]2O[C@H](CC(=O)NCCc3ccccc3)CC[C@H]21	-1	6	12	/	/	/
